# Screening results (PubChem)
# Phagocytosis inh = inhibitors of macrophage phagocytosis | inhibition, % at 5 µM | J774A.1 macrophage IgG-bead phagocytosis, imaging | 110,000 compounds, 0.07% hits | AID 1029;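 active means inhibition above the mean of the plate negative controls plus 5 SD, cut at about 13% in these data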;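 further: phagocytic index as fraction of beads internalized from green versus red external bead signal; plate controls were DMSO negative control for no effect and cytochalasin-D positive control for full effect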
# RAM network inh = yeast RAM network inhibition. 190,000 compounds, 1.8% hits. AID 868. S. cerevisiae dse1pr::URA3 reporter, 5-FOA growth OD615, 2 d; analog-sensitive cbk1-as2 kinase mutant strain. inhibition, % at 50 µM;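 active means inhibition above a set limit, 3 SD over mean compound inhibition, cut at about 8.4% in these data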;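 further: 0% = DMSO-only wells with no growth and 100% = 10 µM 1-NA-PP1 full growth; inhibition rescues growth on 5-FOA so higher OD means more RAM inhibition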
# Yeast lifespan up = extends the lifespan of yeast; inhibition of the nicotinamide effect, % at 10 µM; 130,000 compounds, 0.68% hits; S. cerevisiae growth with nicotinamide, OD615; deaD strain in restrictive glucose medium;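 active means inhibition above a set limit, placed 3 SD over the median of all compounds, cut at about 26% in these data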;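 further: 0% = nicotinamide-treated wells and 100% = cells grown without nicotinamide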
#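 Assay system: engineered S. cerevisiae DeaD replicative-lifespan strain, galactose-grown log-phase cells; Buffer or medium: CSMM-D glucose medium, restrictive; Probe or stimulus: nicotinamide 1.5 mM; Compound: single dose 10 µM compound, 0.25% DMSO; Schedule: 4 h preincubation then 48 h treatment at 30 °C; Technique: OD615 measurement.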
# Yeast growth inh = reduces growth of yeast BB579 in restrictive medium; S. cerevisiae BB579 growth, OD615, 48 h; inhibition, % at 10 µM; 140,000 compounds, 0.51% hits;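 active means inhibition above a set limit, 3 SD over the mean compound inhibition, cut at about 44% in these data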
#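 Test system: Saccharomyces cerevisiae DeaD strain BB579, replicative lifespan model yeast | Buffer or medium: Restrictive CSMM-D medium | Doses: One dose, 10 µM compound with 0.25% DMSO | Incubation: 48 h exposure, 30 °C | Detection: Culture absorbance at 615 nm | Control set: Amphotericin B at 10 µg/mL as positive control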
# Active calls of the source: *; nt = no result given. A selection: hits, their analogues and other compounds. The true share with any hit is near 2.7%.
SMILES,Phagocytosis inh,RAM network inh,Yeast lifespan up,Yeast growth inh
Cc1ccc(-c2nn(-c3ccccc3)cc2C(=O)Nc2ccc(C(=O)O)cc2)cc1,nt,9.6*,nt,nt
CCSc1ncc(/C=N/Nc2ccc(Cl)cc2)n1C,-1,-1,-9,95*
Cc1cc(C)cc(N(CCC(=O)O)S(=O)(=O)c2ccc3ccccc3c2)c1,-1,5,33*,-30
Cc1ccc(S(=O)(=O)NCC2CCC(C(=O)NCc3cccnc3)CC2)cc1 (configuration not stated),nt,0,nt,nt
COc1ccc(C(=O)C2CCCN(Cc3ccc4nonc4c3)C2)c(OC)c1 (configuration not stated),nt,0,nt,nt
CCOc1cc(NC(=O)c2ccccn2)c(OCC)cc1NC(=O)c1ccccc1,nt,9.7*,nt,nt
CC1=NN(C(=O)c2cccc(Cn3nc(C)c([N+](=O)[O-])c3C)c2)C(O)(C(F)(F)F)C1 (configuration not stated),2,2,-11,-27
O=C(Nc1ccc(N2C(=O)C3C4C=CC(C4)C3C2=O)cc1Cl)c1cccs1 (configuration not stated),nt,9.8*,nt,nt
Nc1cccc2c1C(=O)N(C(=O)c1ccc(Cl)c(S(=O)(=O)N3CCCCCC3)c1)C2=O,1,-1,75*,-48
Cc1cc(C)c2nc3nc(C)c(C)cc3c(N)c2c1,nt,0,nt,nt
COc1ccc(-c2nnc3sc(C(C)N4C(=O)c5ccccc5C4=O)nn23)cc1 (configuration not stated),nt,1,30*,-23
O=C(Nc1ccccc1Oc1ccccc1)c1cccc([N+](=O)[O-])c1,0,1,-7,-27
CCc1cc2c(SCC(=O)c3ccc(C)cc3)ncnc2s1,nt,9.9*,nt,-43
CC1(C)CC(NC(=O)C(Cl)(Cl)Cl)CC(C)(C)N1,-5,2,0,-26
O=C1CC(c2cc([N+](=O)[O-])ccc2Cl)c2c(ccc3ccccc23)N1 (configuration not stated),-2,8,-4,-22
CCOC(=O)CNc1ncc(C(F)(F)F)cc1Cl,nt,1,nt,nt
COc1cc(NS(=O)(=O)c2ccc(NC(=O)/C=C/c3cccc([N+](=O)[O-])c3)cc2)ncn1,nt,8.9*,nt,nt
COc1cc([N+](=O)[O-])cc2sc(NC(=O)c3c(F)cccc3F)nc12,nt,0,nt,nt
Cc1cccn2c(CN3CCNC(=O)CC3)c(C(=O)N(C)CCc3ccccc3)nc12,nt,0,nt,nt
CC(=O)c1c(C)oc2ccc(N(C(=O)C3CCCCC3)S(=O)(=O)c3cc([N+](=O)[O-])ccc3C)cc12,-4,9.7*,-2,-31
O=C(Nc1nc(-c2ccccn2)cs1)c1cc2ccccc2o1,nt,-1,nt,nt
O=C(NCc1cccnc1)c1cn(-c2ccccc2)nc1-c1ccccc1,nt,2,nt,nt
CC1=NN(Cc2ccccc2)C(=O)C1C(c1ccccc1)C(C#N)C#N (configuration not stated),nt,2,38*,-26
Nc1n[nH]c(N)c1N=Nc1ccc(Cl)cc1Cl,-2,0,-8,-41
N#Cc1nc(-c2ccc(OCc3ccccc3)cc2)oc1NCc1cccnc1,-1,7,-23,-48
SMILES,Phagocytosis inh,RAM network inh,Yeast lifespan up,Yeast growth inh
Cc1ccc(S(=O)(=O)N2CCOCC2)cc1C(=O)OCC(=O)NC1CCS(=O)(=O)C1 (configuration not stated),-14,1,3,2
CN(C)S(=O)(=O)c1ccc(Cl)c(NC(=O)CSc2nc3c(cc2C#N)C(=O)CC(C)(C)C3)c1,-2,9.1*,0,-26
COc1ccc(OC)c(C(=O)CSc2nnc(-c3ccc(OC)c(OC)c3)o2)c1,2,10*,-2,-38
Cc1c(O)nc(SCC(=O)Nc2ccc3c4c(cccc24)CC3)n(-c2ccc(F)cc2)c1=O,-4,9.2*,-2,-36
Cn1nc(C(F)(F)F)c(CO)c1Sc1ccc(F)cc1,nt,0,nt,nt
CCS(=O)(=O)c1nc(S(=O)(=O)c2ccc(Cl)cc2)c(N2CCc3ccccc3C2)s1,-13,7,3,-43
CCn1cc(C(=S)N2CCC(C(N)=O)CC2)c2ccccc21,nt,0,nt,nt
Cc1ccc(-c2cc(C(=O)N3CCCc4ccccc43)no2)cc1,nt,4,nt,nt
O=C(NCc1ccco1)C(c1ccco1)N(Cc1cccs1)C(=O)Cn1nnc2ccccc21 (configuration not stated),nt,9.5*,nt,-46
O=c1cc(-c2cccs2)oc2ccc(Cl)cc12,-3,1,-11,13
COc1ccc(CCN(Cc2cc3cc(C)cc(C)c3nc2Cl)C(=O)C2CC2)cc1,-3,11*,-5,-4
COC(=O)c1ccc(NC(=O)CSC2=NC(=O)C(c3ccccc3)C(=O)N2)cc1 (configuration not stated),nt,1,-6,17
COc1ccccc1CNC(=O)c1c(N)n(CCCN2CCOCC2)c2nc3ccccc3nc12,-1,-1,-17,20
Cc1c(C(=O)OCC(=O)Nc2ccc(C(N)=O)cc2)cccc1[N+](=O)[O-],nt,4,nt,nt
COc1ccc(CN(CCC(c2ccc(F)cc2)C2CCOC(C)(C)C2)C(=O)c2ccco2)cc1 (configuration not stated),3,9.8*,16,-46
Cc1ccc(NC(=O)c2ccc(CSc3ccccn3)cc2)cc1,nt,8.4*,-12,-27
O=C1C2C(c3ccccc3)C=CC(c3ccccc3)C2C(=O)N1c1ccccn1 (configuration not stated),-6,0,30*,-57
COc1cc(NC(=S)N2CCC(C(N)=O)CC2)c(OC)cc1Cl,nt,1,nt,nt
Cc1cc(NC(=O)COc2ccc(Cl)cc2Cl)n(-c2ccccc2)n1,-3,8.6*,-22,-26
c1ccc(-c2nc(-n3ccnc3)nc(-n3ccnc3)n2)cc1,2,2,-29,74*
CCN(CC)C(=O)Cn1cc(S(=O)(=O)CC(=O)NC2CCCCC2)c2ccccc21,nt,1,nt,nt
O=C(NCc1ccccn1)c1c(O)c2cccc3c2n(c1=O)CC3,nt,-1,2,2
CCOC(=O)c1cc2sc(C)cc2n1C(C)C(=O)OCC (configuration not stated),-1,2,-11,-48
CC(=O)Nc1ccc2nc(NC(=O)COc3ccccc3C)sc2c1,nt,5,nt,nt
Cc1ccc(-c2nc(NCc3ccco3)c3ccccc3n2)cc1,-6,0,-9,-17
SMILES,Phagocytosis inh,RAM network inh,Yeast lifespan up,Yeast growth inh
O=C(OCC(=O)N1CCN(C(=O)c2ccco2)CC1)c1cc(-c2ccc(Cl)c(Cl)c2Cl)nc2ccccc12,1,9.5*,-6,-52
Nc1ccc(NC(=O)c2cccs2)c(Cl)c1,0,1,-20,-8
Cc1noc(C)c1COC(=O)CCCc1c[nH]c2ccccc12,0,5,-6,-78
CN(C(=O)N1CCN(S(=O)(=O)c2ccccc2)CC1)c1ccccc1,nt,1,nt,nt
Cn1cc(-c2ccno2)c(C(=O)O)n1,nt,0,nt,nt
O=c1c(-c2ccc(Cl)cc2)[n+]([O-])c2ccccc2n1O,-5,1,-15,100*
CCCCNC(=S)N/N=C1\C(=O)c2cccc3cccc1c23,1,9.1*,3,-47
N#Cc1c(SCC(N)=O)nsc1SCc1ccc(Cl)cc1,3,9.2*,-2,-73
